How the values were obtained:
Assay type in all cases: cell-based
[1] = Cytotoxicity against human Raji cells assessed as cell viability at 3.2 nmol by trypan blue staining; details: read-out: Activity
Summary of the method: (§1)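 Raji cells grown to 10^6 cells/mL, pelleted and resuspended in RPMI 1640 with 10% FCS, 4 mM n-butyric acid and 32 pmol TPA (20 ng/mL). Test agent added in DMSO at mole ratios to TPA (1000 = 32 nmol, 500 = 16 nmol, 100 = 3.2 nmol, 10 = 0.32 nmol). Incubated 37 °C for 48 h. Viability counted by hemocytometer with Trypan Blue.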

Raji [2] = test: Inhibition of 12-O-tetradecanoylphorbol-13-acetate-induced EBV-early antigen activation in human Raji cells assessed as EA activation at 32 nmol relative to 12-O-tetradecanoylphorbol-13-acetate; design: scale not given: the % may be the effect or the level left; details: human gammaherpesvirus 4
Summary of the method: (§2)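 Raji cells at 10^6 cells/mL resuspended in RPMI 1640 with 10% FCS, 4 mM n-butyric acid as inducer and 32 pmol TPA (20 ng/mL in DMSO), plus test agent in DMSO (32, 16, 3.2 or 0.32 nmol). Held 37 °C for 48 h. EA-positive cells scored blind, at least 500 cells per assay. Values are % of the TPA positive control (100%), ± s.d.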

[3] = Cytotoxicity against human Raji cells assessed as cell viability at 0.32 nmol by trypan blue staining; details: read-out: Activity; summary of the method: as §1
[4] = Cytotoxicity against human Raji cells assessed as cell viability at 16 nmol by trypan blue staining; details: read-out: Activity; summary of the method: as §1
Raji [5] = test: Inhibition of 12-O-tetradecanoylphorbol-13-acetate-induced EBV-early antigen activation in human Raji cells assessed as EA activation at 16 nmol relative to 12-O-tetradecanoylphorbol-13-acetate; design: scale not given: the % may be the effect or the level left; details: human gammaherpesvirus 4; summary of the method: as §2
Raji [6] = test: Inhibition of 12-O-tetradecanoylphorbol-13-acetate-induced EBV-early antigen activation in human Raji cells assessed as EA activation at 0.32 nmol relative to 12-O-tetradecanoylphorbol-13-acetate; design: scale not given: the % may be the effect or the level left; details: human gammaherpesvirus 4; summary of the method: as §2
[7] = Cytotoxicity against human Raji cells assessed as cell viability at 32 nmol by trypan blue staining; details: read-out: Activity; summary of the method: as §1
Raji [8] = test: Inhibition of 12-O-tetradecanoylphorbol-13-acetate-induced EBV-early antigen activation in human Raji cells assessed as EA activation at 3.2 nmol relative to 12-O-tetradecanoylphorbol-13-acetate; design: scale not given: the % may be the effect or the level left; details: human gammaherpesvirus 4; summary of the method: as §2

Row | SMILES | viability at 3.2 nmol [1] | Activity (Raji [2]) | viability at 0.32 nmol [3] | viability at 16 nmol [4] | Activity (Raji [5]) | Activity (Raji [6]) | viability at 32 nmol [7] | Activity (Raji [8])
1 | CC1(CC2C=C(CO)C(=O)O2)OC1COc1ccc2ccc(=O)oc2c1 (stereo not given) [CLAUSLACTONE J] | > 80% | 27.4% | > 80% | > 80% | 65.8% | 100% | 60% | 85.2%
2 | CC1(O)CC(CC(C)(O)C2COc3ccc4ccc(=O)oc4c3O2)OC1=O (stereo not given) [CLAUSLACTONE B] | > 80% | 17.1% | > 80% | > 80% | 50.5% | 100% | 60% | 82.7%
3 | CC(O)(CC1C=C(CO)C(=O)O1)C1COc2ccc3ccc(=O)oc3c2O1 (stereo not given) [CLAUSLACTONE D] | > 80% | 19.6% | > 80% | > 80% | 52.3% | 100% | 60% | 84.8%
4 | C=C1CC(CC(C)(O)C2COc3ccc4ccc(=O)oc4c3O2)OC1=O (stereo not given) [CLAUSLACTONE A] | > 80% | 26.4% | > 80% | > 80% | 59.2% | 100% | 60% | 85.2%
5 | COc1ccc2ccc(=O)oc2c1 [HERNIARIN] | > 80% | 0% | > 80% | 60% | 71.7% | 100% | 30% | 100%
6 | CC1(O)CC(CC2(C)OC2COc2ccc3ccc(=O)oc3c2)OC1=O (stereo not given) [CLAUSLACTONE H] | > 80% | 25.1% | > 80% | > 80% | 60.4% | 100% | 60% | 88.4%
7 | C=C1CC(C/C(C)=C/COc2ccc3ccc(=O)oc3c2O)OC1=O (stereo not given) [CLAUSLACTONE E] | > 80% | 22.4% | > 80% | > 80% | 58.8% | 100% | 60% | 86.2%
8 | C=C1CC(CC2(C)OC2COc2ccc3ccc(=O)oc3c2)OC1=O (stereo not given) [CLAUSLACTONE F] | > 80% | 29.3% | > 80% | > 80% | 62.7% | 100% | 60% | 89.6%
9 | CC(O)(CC1CC(O)(CO)C(=O)O1)C1COc2ccc3ccc(=O)oc3c2O1 (stereo not given) [CLAUSLACTONE C] | > 80% | 10.3% | > 80% | > 80% | 46.9% | 95.3% | 60% | 80.1%
10 | C/C(=C\COc1ccc2ccc(=O)oc2c1)CC1CC(O)(CO)C(=O)O1 (stereo not given) [CLAUSLACTONE I] | > 80% | 20.6% | > 80% | > 80% | 54.3% | 100% | 60% | 82.5%

From ChEMBL document CHEMBL1155580, “Chemical constituents of Clausena excavata: isolation and structure elucidation of novel furanone-coumarins with inhibitory effects for tumor-promotion” (J Nat Prod, 2000)
